Reference: ChEMBL document CHEMBL1132586, “New water-soluble duocarmycin derivatives: synthesis and antitumor activity of A-ring pyrrole compounds bearing beta-heteroarylacryloyl groups” (J Med Chem, 1999)

Key:
Mus musculus [1] = species: Mus musculus; assay: Compound was tested for hematotoxicity and the number of peripheral platelets of normal mice on day 7 (percent of control) was determined, expressed as percent of control; format: functional
Procedure, shortened: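 Normal male ddY mice (mean weight 20 ± 1 g) given a single iv tail-vein injection of drug dissolved in saline; 7 days later orbital-vein blood drawn and platelets counted on a microcell counter; value is treated count as percent of control.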

Mus musculus [2] = species: Mus musculus; assay: Compound was tested for hematotoxicity and the number of white blood cells of tumor bearing mice on day 4(percent of control) was determined, expressed as percent of control; format: functional
Procedure, shortened: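 Sarcoma 180-bearing mice dosed iv starting 1 day after sc tumour inoculation; 4 days later orbital-vein blood drawn and white blood cells counted on a microcell counter; value is treated count as percent of control.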

CCRF S-180 [3] = assay: Compound was tested in vivo for antitumor activity against murine sarcoma 180 in mice at 0.25 mg/kg dosage and efficacy is expressed as T/C (mice were implanted subcutaneously with tumor cells and the drug was dosed intravenously); format: functional, Mus musculus; details: route intravenous
Procedure, shortened: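 Sarcoma 180 cells passaged in adult male ddY mice and inoculated sc at the axillary region, 5 mice/group; iv dosing began 1 day after inoculation. Tumour volume = length × width²/2. T/C is treated over control mean tumour volume; effective at ≤42%, Mann–Whitney U test (p < 0.05).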

HeLa [4] = assay: Compound was tested in vitro for anticellular activity against HeLa S3 cell growth at 1-hour exposure.; format: functional, cell-based; details: Homo sapiens
HeLa [5] = assay: Compound was tested in vitro for anticellular activity against HeLa S3 cell growth at 72-hour exposure.; format: functional, cell-based; details: Homo sapiens
CCRF S-180 [6] = assay: Compound was tested in vivo for antitumor activity against murine sarcoma 180 in mice at 4 mg/kg dosage and efficacy is expressed as T/C (mice were implanted subcutaneously with tumor cells and the drug was dosed intravenously); details: route intravenous
[7] = Aqueous solubility of the compound; format: physicochemical; details: water; read-out: S

SMILES: COC(=O)c1c(C)[nH]c2c1[C@@]13C[C@@H]1CN(C(=O)/C=C/c1ccc(OC)cc1)C3=CC2=O
- Hematotoxicity (Mus musculus [1]): 50%
- Hematotoxicity (Mus musculus [2]): 63%
- T/C (CCRF S-180 [3]): 0.34

SMILES: COC(=O)c1c(C)[nH]c2c1[C@@]13C[C@@H]1CN(C(=O)/C=C/c1ccc(OC)nc1)C3=CC2=O
- IC50 (HeLa [4]): 3.3 nM
- IC50 (HeLa [5]): 0.42 nM
- Hematotoxicity (Mus musculus [1]): 50%
- Hematotoxicity (Mus musculus [2]): 84%
- T/C (CCRF S-180 [6]): 0.6

SMILES: COC(=O)c1c(C)[nH]c2c1[C@@]13C[C@@H]1CN(C(=O)/C=C/c1cnc(OC)nc1)C3=CC2=O
- IC50 (HeLa [4]): 2.5 nM
- IC50 (HeLa [5]): 0.9 nM
- Hematotoxicity (Mus musculus [1]): 28%
- Hematotoxicity (Mus musculus [2]): 86%
- T/C (CCRF S-180 [3]): 0.45

SMILES: COC(=O)c1c(C)[nH]c2c1[C@@]13C[C@@H]1CN(C(=O)/C=C/c1ccc(OC)cn1)C3=CC2=O
- IC50 (HeLa [4]): 9.7 nM
- IC50 (HeLa [5]): 2.9 nM

SMILES: COC(=O)c1c(C)[nH]c2c1[C@@]13C[C@@H]1CN(C(=O)/C=C/c1ccc(OC)nn1)C3=CC2=O
- IC50 (HeLa [4]): 0.5 nM
- IC50 (HeLa [5]): 0.28 nM

SMILES: COC(=O)c1c(C)[nH]c2c(OC(=O)N3CCN(C)CC3)cc3c(c12)[C@H](CBr)CN3C(=O)/C=C/c1ccc(OC)cn1.Cl
- solubility [7]: > 20 mg/mL
- IC50 (HeLa [4]): 1300 nM
- IC50 (HeLa [5]): 150 nM
- Hematotoxicity (Mus musculus [1]): 38%
- Hematotoxicity (Mus musculus [2]): 105%
- T/C (CCRF S-180 [3]): 0.5

SMILES: COC(=O)c1c(C)[nH]c2c(OC(=O)N3CCN(C)CC3)cc3c(c12)[C@H](CBr)CN3C(=O)/C=C/c1cnc(OC)nc1.Cl
- solubility [7]: > 20 mg/mL
- IC50 (HeLa [4]): 1300 nM
- IC50 (HeLa [5]): 170 nM
- Hematotoxicity (Mus musculus [1]): 26%
- Hematotoxicity (Mus musculus [2]): 69%
- T/C (CCRF S-180 [3]): 0.26

SMILES: COC(=O)c1c(C)[nH]c2c(OC(=O)N3CCN(C)CC3)cc3c(c12)[C@H](CBr)CN3C(=O)/C=C/c1ccc(OC)nn1.Cl
- solubility [7]: > 20 mg/mL
- IC50 (HeLa [4]): 1100 nM
- IC50 (HeLa [5]): 90 nM
- Hematotoxicity (Mus musculus [1]): 51%
- Hematotoxicity (Mus musculus [2]): 115%
- T/C (CCRF S-180 [3]): 0.31

SMILES: COC(=O)c1c(C)[nH]c2c(OC(=O)N3CCN(C)CC3)cc3c(c12)[C@H](CBr)CN3C(=O)/C=C/c1ccc(OC)nc1.Cl
- solubility [7]: > 20 mg/mL
- IC50 (HeLa [4]): 900 nM
- IC50 (HeLa [5]): 110 nM
- Hematotoxicity (Mus musculus [1]): 38%
- Hematotoxicity (Mus musculus [2]): 92%
- T/C (CCRF S-180 [3]): 0.36
